Here are results for twelve compounds from ChEMBL document CHEMBL2157965, “Structure-based design of potent Bcl-2/Bcl-xL inhibitors with strong in vivo antitumor activity” (J Med Chem, 2012).

One series deals with NCI-H1963. Kind of series: Antiproliferative activity against human NCI-H1963 cells after 4 days by WST8 assay. It is filed as functional, cell-based. The note with it: NCI-H1963, 96 h. In outline:
(§1)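 Growth inhibition was measured as described previously. IC50 values come from growth curves.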

A short description of series [1]: Inhibition of human N-terminal His6-tagged Bcl2 isoform 2 expressed in Escherichia coli BL21(DE3) assessed as inhibition of Fluorescein-labeled BIM binding after 1 to 2 hrs by fluorescence polarization assay. On the technique in general: In fluorescence polarisation assays a small probe gives low polarisation when free and higher when bound to something large.
Another series addresses Bcl-2-like protein 1 (Homo sapiens, UniProt Q07817). Kind of series: Inhibition of human N-terminal His8-tagged Bcl-XL expressed in Escherichia coli BL21(DE3) assessed as inhibition of Fluorescein-labeled BAK binding after 1 to 2 hrs by fluorescence polarization assay.
In series [2] the target is Induced myeloid leukemia cell differentiation protein Mcl-1 (Homo sapiens, UniProt Q07820). Description: Inhibition of human N-terminal His8-tagged Mcl1 expressed in Escherichia coli BL21(DE3) assessed as inhibition of Fluorescein-labeled BID binding after 1 to 2 hrs by fluorescence polarization assay.
Induced myeloid leukemia cell differentiation protein Mcl-1, sequence (Q07820 whole entry): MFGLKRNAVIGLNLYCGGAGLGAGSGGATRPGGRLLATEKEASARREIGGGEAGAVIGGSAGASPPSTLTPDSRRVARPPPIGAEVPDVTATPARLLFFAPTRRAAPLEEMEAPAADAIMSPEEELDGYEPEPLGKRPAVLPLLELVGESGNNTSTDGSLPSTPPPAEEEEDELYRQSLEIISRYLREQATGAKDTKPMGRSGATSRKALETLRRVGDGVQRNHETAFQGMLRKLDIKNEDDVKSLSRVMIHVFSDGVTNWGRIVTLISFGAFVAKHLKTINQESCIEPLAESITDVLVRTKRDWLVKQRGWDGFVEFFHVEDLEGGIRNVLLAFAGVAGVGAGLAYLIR
Series [3] is described as follows: Antiproliferative activity against human NCI-H146 cells after 4 days by WST8 assay. Particulars: NCI-H146, 96 h. The class given is functional, cell-based. The method, boiled down:
as §1
For orientation: Formazan colour is commonly taken as a measure of viable cells.

For another series, the system named is NCI-H1417. Description: Antiproliferative activity against human NCI-H1417 cells after 4 days by WST8 assay. The class given is functional, cell-based. The note with it: NCI-H1417, 96 h. The method, boiled down: as §1
Series [4] concerns NCI-H146. Description: Induction of cell death in human NCI-H146 cells after 24 hrs by trypan blue assay. It is filed as functional, cell-based. In outline:
(§2)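 H146 cells were treated for 24 h across a range of concentrations. Cell death was scored by trypan blue assay.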

For series [5], the system named is NCI-H146. Description: Induction of apoptosis in human NCI-H146 cells assessed as caspase3 activation after 24 hrs by Western blot analysis. It is filed as functional, cell-based. The method, boiled down:
(§3)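 H146 cells were treated for 24 h at a range of concentrations. Lysates were probed by Western blot with rabbit antibodies to PARP and caspase-3, detecting the cleaved forms. GAPDH served as loading control.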
On the technique in general: A western blot detects proteins with antibodies after separation by electrophoresis.

Series [6] deals with NCI-H146. Description: Induction of apoptosis in human NCI-H146 cells assessed as PARP cleavage after 24 hrs by Western blot analysis. The class given is functional, cell-based. In outline: as §3
Series [7] has as its system NCI-H146. Description: Induction of apoptosis in human NCI-H146 cells assessed as PARP cleavage at 30 nM after 2 hrs by Western blot analysis. The class given is functional, cell-based.
The test system of a further series is Mus musculus. Kind of series: Toxicity in SCID mouse assessed as weight loss at 25 mg/kg, iv administered 5 days a week for 2 weeks. It is filed as organism-based. Further details: dose 25 mg/kg, route intravenous. The note with it: in vivo.
The subject of series [8] is NCI-H146. Kind of series: Induction of cell death in human NCI-H146 cells at 10 nM after 24 hrs by trypan blue assay. It is filed as functional, cell-based. The method, boiled down:
as §2

Series [9] relates to NCI-H146. Description: Induction of apoptosis in human NCI-H146 cells assessed as caspase3 activation at 10 nM after 24 hrs by Western blot analysis. The class given is functional, cell-based. The method, boiled down:
as §3

In series [10] the test system is NCI-H146. Kind of series: Induction of apoptosis in human NCI-H146 cells assessed as PARP cleavage at 10 nM after 24 hrs by Western blot analysis. The class given is functional, cell-based. In outline:
as §3

Series [11] concerns NCI-H146. Kind of series: Induction of apoptosis in human NCI-H146 cells assessed as increase in cytochrome c release after 2 hrs. It is filed as functional, cell-based.
Series [12] has as its system NCI-H146. Description: Induction of apoptosis in human NCI-H146 cells assessed as PARP cleavage after 2 hrs by Western blot analysis. It is filed as functional, cell-based.
In series [13] the test system is NCI-H146. Description: Induction of apoptosis in human NCI-H146 cells assessed as increase in cytochrome c release at 30 nM after 2 hrs. The class given is functional, cell-based.

Structures are written as SMILES. Activity calls are given as the source filed them. The calls are words filed in the database; no cut-off is given here. Peptide text beside a SMILES is read from it. Bounds are passed on as bounds.

Bcl-2-like protein 1, sequence (Q07817 whole entry): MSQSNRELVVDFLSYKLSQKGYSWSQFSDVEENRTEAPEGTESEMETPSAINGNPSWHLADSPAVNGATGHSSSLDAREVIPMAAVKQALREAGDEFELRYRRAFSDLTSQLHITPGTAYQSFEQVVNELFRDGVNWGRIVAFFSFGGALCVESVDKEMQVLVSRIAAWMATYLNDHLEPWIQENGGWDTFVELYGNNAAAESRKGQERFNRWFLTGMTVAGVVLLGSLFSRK

The term IC50 denotes the concentration that gives 50% inhibition. In turn, `CN1CCN(CCCNC(=O)c2c(-c3ccccc3)c(-c3ccc(Cl)cc3)cn2CC[C@H](O)CO)CC1` showed a 50% inhibitory concentration (IC50) with NCI-H1963 above 10000 nM.

Usually Ki stands for a dissociation constant, usually derived from enzyme kinetics or from competition with a known ligand. Consider `Cc1c(C(=O)NCCCN2CCN(C)CC2)c(-c2ccccc2)c(-c2ccc(Cl)cc2)n1C`, for which the IC50 in series [1] was 103000 nM; on Bcl-2-like protein 1, 291000 nM; in series [2], above 100000 nM; in series [3], above 10000 nM; in the series on NCI-H1417, above 10000 nM; in the series on NCI-H1963, above 10000 nM. Moreover, the values for the inhibitory constant (Ki) (in [1]; at Bcl-2-like protein 1) were 38000 nM and 88000 nM, respectively.

`CNC(=O)c1c(-c2cccc(N3CCN(c4ccc(NS(=O)(=O)c5ccc(N[C@H](CCN(C)C)CSc6ccccc6)c([N+](=O)[O-])c5)cc4)CC3)c2)c(-c2ccc(Cl)cc2)n(C)c1C`: the half-inhibitory concentration (IC50) in series [1] stood at 5 nM; in [3] it was 36 nM; with NCI-H1417 it was 109 nM; in the series on NCI-H1963, 30 nM. Further, the inhibition constant Ki was 1.1 nM in [1] and below 1 nM on Bcl-2-like protein 1.

Regarding `CN(C)CC[C@H](CSc1ccccc1)Nc1ccc(S(=O)(=O)NC(=O)c2ccc(N3CCN(Cc4ccccc4-c4ccc(Cl)cc4)CC3)cc2)cc1[N+](=O)[O-]` [ABT 737], the figures for the IC50 (in series [3]; in the series on NCI-H1417; in the series on NCI-H1963) were 37 nM, 412 nM and 59 nM, respectively. Also, the Activity entry in the series on NCI-H146 [4], in the series with NCI-H146 [5] and with NCI-H146 [6] was “Dose-dependent effect” each time.

With `CC(C)C[C@H](NC(=O)[C@H](CCCCN)NC(=O)[C@H](CC(=O)O)NC(=O)CNC(=O)[C@H](Cc1ccccc1)NC(=O)[C@H](CCCNC(=N)N)NC(=O)[C@H](CCCNC(=N)N)NC(=O)[C@H](CC(C)C)NC(=O)[C@H](CCC(N)=O)NC(=O)[C@@H](NC(=O)[C@H](C)NC(=O)[C@H](CS)NC(=O)[C@H](CCC(=O)O)NC(=O)[C@@H](NC(=O)[C@H](CCC(=O)O)NC(=O)[C@H](CC(C)C)NC(=O)[C@@H](N)CCC(=O)O)C(C)C)[C@@H](C)O)C(=O)N[C@@H](CC(N)=O)C(=O)N[C@@H](Cc1ccccc1)C(=O)N[C@@H](CCCNC(=N)N)C(=O)N[C@@H](CCC(N)=O)C(=O)N[C@@H](CCCCN)C(=O)O` (H-ELEVECATQLRRFGDKLNFRQK-OH), the IC50 at Bcl-2-like protein 1 turned out to be 11000 nM; in series [2], 37 nM. For the same compound, the Ki on Bcl-2-like protein 1 turned out to be 3400 nM.

Take `Cc1c(C(=O)O)c(-c2cccc(N3CCN(c4ccc(NS(=O)(=O)c5ccc(N[C@H](CCN(C)C)CSc6ccccc6)c([N+](=O)[O-])c5)cc4)CC3)c2)c(-c2ccc(Cl)cc2)n1C1CC1`: the concentration for half-maximal inhibition (IC50) in series [1] is 17.6 nM; at Bcl-2-like protein 1, 7.7 nM; in [2], above 2000 nM; in series [3], 69 nM; with NCI-H1417, 154 nM; with NCI-H1963, 60 nM. The results for the Ki (in series [1]; on Bcl-2-like protein 1) were 4.3 nM and below 1 nM, respectively.

Take `Cc1cc(-c2cccc(N3CCN(c4ccc(NS(=O)(=O)c5ccc(N[C@H](CCN(C)C)CSc6ccccc6)c([N+](=O)[O-])c5)cc4)CC3)c2)c(-c2ccc(Cl)cc2)n1C`: the IC50 is 11 nM at Bcl-2-like protein 1, above 10000 nM in series [2] and above 10000 nM in [3]. Also, the Ki on Bcl-2-like protein 1 came out at 1.2 nM.

As to `Cc1c(C(=O)O)c(-c2cccc(N3CCN(c4ccc(NS(=O)(=O)c5ccc(N[C@H](CCN(C)C)CSc6ccccc6)c([N+](=O)[O-])c5)cc4)CC3)c2)c(-c2ccc(Cl)cc2)n1C(C)C`, the result in the series with NCI-H146 [7], with NCI-H146 [8], with NCI-H146 [9], in the series on NCI-H146 [10] and in the series with NCI-H146 [13] was Active. The Activity result is “Toxic” in the series on Mus musculus; “Dose-dependent effect” in the series with NCI-H146 [4]; “Dose-dependent effect” in the series on NCI-H146 [5]; “Dose-dependent effect” in the series with NCI-H146 [6]; “Dose-dependent effect” with NCI-H146 [11]; “Dose-dependent effect” in the series on NCI-H146 [12]. Further, the values for the IC50 (on Bcl-2-like protein 1; in series [2]) were 4.8 nM and above 2000 nM, respectively. Also, on Bcl-2-like protein 1, the Ki is below 1 nM.

Consider `Cc1c(C(=O)NCCCN2CCN(C)CC2)c(-c2cccc(N3CCN(c4ccc(C(=O)NS(=O)(=O)c5ccc(N[C@H](CCN(C)C)CSc6ccccc6)c([N+](=O)[O-])c5)cc4)CC3)c2)c(-c2ccc(Cl)cc2)n1C`, for which the inhibition constant Ki in series [1] came to 7 nM. In addition, the IC50 was above 100000 nM in series [2], above 10000 nM in series [3], above 10000 nM with NCI-H1417 and above 10000 nM with NCI-H1963.

Consider `CSCC[C@H](NC(=O)[C@H](CCCN=C(N)N)NC(=O)[C@H](CCCN=C(N)N)NC(=O)[C@H](CC(C)C)NC(=O)[C@H](CCC(=O)O)NC(=O)[C@H](CCCN=C(N)N)NC(=O)CNC(=O)[C@H](Cc1ccc(O)cc1)NC(=O)[C@H](CCCN=C(N)N)NC(=O)[C@H](CCC(N)=O)NC(=O)[C@H](C)NC(=O)[C@H](C)NC(=O)[C@@H](N)Cc1c[nH]c2ccccc12)C(=O)N[C@@H](CO)C(=O)N[C@@H](CC(=O)O)C(=O)N[C@@H](CCC(=O)O)C(=O)N[C@@H](Cc1ccccc1)C(=O)N[C@H](C(=O)N[C@@H](CC(=O)O)C(=O)N[C@@H](CO)C(=O)N[C@@H](Cc1ccccc1)C(=O)N[C@@H](CCCCN)C(=O)O)C(C)C` (H-WAAQRYGRELRRMSDEFVDSFK-OH), for which, on Bcl-2-like protein 1, the concentration for half-maximal inhibition (IC50) was determined as 5 nM and the inhibition constant Ki is below 1 nM. The IC50 in series [2] was 32000 nM.

Consider `Cc1c(C(=O)NCCCN2CCN(C)CC2)c(-c2cccc(N3CCN(c4ccc(NS(=O)(=O)c5ccc(N[C@H](CCN(C)C)CSc6ccccc6)c([N+](=O)[O-])c5)cc4)CC3)c2)c(-c2ccc(Cl)cc2)n1C`, for which the half-inhibitory concentration (IC50) in series [1] is 2 nM; in [2] it was above 10000 nM; in [3] it was 110 nM; in the series with NCI-H1417, 258 nM; with NCI-H1963, 72 nM. Besides, the figures for the inhibition constant Ki (in series [1]; on Bcl-2-like protein 1) were below 0.6 nM and 2.4 nM, respectively.

Regarding `Cc1c(C(=O)O)c(-c2cccc(N3CCN(c4ccc(NS(=O)(=O)c5ccc(N[C@H](CCN(C)C)CSc6ccccc6)c([N+](=O)[O-])c5)cc4)CC3)c2)c(-c2ccc(Cl)cc2)n1C`, the IC50 was 1.3 nM in [1] and above 2000 nM in series [2]. Besides, the inhibition constant Ki is below 0.6 nM in series [1] and below 1 nM on Bcl-2-like protein 1. Further, the Activity entry in the series with NCI-H146 [4], in the series on NCI-H146 [5] and in the series on NCI-H146 [6] was “Dose-dependent effect” in each case.
